In article PMC5518655 (Acta Pharmaceutica Sinica. B, 2017):

How the values were obtained:
[1] = molecular target: DENV2 NS2B/NS3 protease (Dengue virus type 2, UniProt P14340); test: In vitro DENV2 NS2B/NS3 protease assay with fluorogenic peptide substrate; format: biochemical; conditions: for inhibition at 50 µM: read-out: inhibition at 50 µmol/L (preliminary screening)
Method in brief: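 Screened at 50 µmol/L; IC50 measured only when inhibition exceeded 10%. DENV2 NS2B-NS3 (0.57 µmol/L) and test compound in DMSO, in Tris–HCl pH 8.5, preincubated 10 min at 37 °C, 200 rpm. […] added, shaken 60 min more; fluorescence read, blank-subtracted. Triplicates, 3 independent experiments, mean±SD; IC50 read graphically from log concentration vs % inhibition.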

[2] = molecular target: DEN2 serine protease; conditions: cited from earlier work

Sequence of DENV2 NS2B/NS3 protease (P14340 1476-2093 limits assumed): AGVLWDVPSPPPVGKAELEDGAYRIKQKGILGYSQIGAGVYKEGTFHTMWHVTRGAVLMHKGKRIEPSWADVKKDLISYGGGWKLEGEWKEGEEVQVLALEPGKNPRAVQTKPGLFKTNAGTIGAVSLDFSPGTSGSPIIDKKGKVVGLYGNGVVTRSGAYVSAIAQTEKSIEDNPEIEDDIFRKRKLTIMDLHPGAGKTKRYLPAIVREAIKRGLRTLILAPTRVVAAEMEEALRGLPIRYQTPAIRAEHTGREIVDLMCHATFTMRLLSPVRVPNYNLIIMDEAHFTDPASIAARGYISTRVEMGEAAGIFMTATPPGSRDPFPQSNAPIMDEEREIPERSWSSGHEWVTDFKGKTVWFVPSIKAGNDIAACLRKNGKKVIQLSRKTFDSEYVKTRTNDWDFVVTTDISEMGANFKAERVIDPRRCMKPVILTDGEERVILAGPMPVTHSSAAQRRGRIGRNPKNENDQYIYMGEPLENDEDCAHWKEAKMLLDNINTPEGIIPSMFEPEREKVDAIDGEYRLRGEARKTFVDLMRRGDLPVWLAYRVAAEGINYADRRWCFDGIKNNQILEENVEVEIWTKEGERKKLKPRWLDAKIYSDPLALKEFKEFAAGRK
Sequence of DENV2 NS2B/NS3 protease (P14340 1346-1475 partner limits assumed): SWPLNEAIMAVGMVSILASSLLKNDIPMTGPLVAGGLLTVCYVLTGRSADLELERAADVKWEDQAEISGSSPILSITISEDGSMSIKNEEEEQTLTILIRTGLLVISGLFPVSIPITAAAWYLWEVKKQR

IC50 [1]	inhibition at 50 µM [1]	SMILES	Ki [2]
15.2 ± 1.1 µM	> 10%	O=C1C(=Cc2ccc([N+](=O)[O-])cc2)CN(CC(=O)c2ccc(F)cc2)CC1=Cc1ccc([N+](=O)[O-])cc1 [Compound 4e, 1-(2-(4-Fluorophenyl)-2-oxoethyl)-3,5-bis(4-nitrobenzylidene)piperidin-4-one]	–
16.2 ± 1.3 µM	> 10%	COc1ccc(C(=O)CN2CC(=Cc3ccc([N+](=O)[O-])cc3)C(=O)C(=Cc3ccc([N+](=O)[O-])cc3)C2)cc1 [Compound 4j, 1-(2-(4-Methoxyphenyl)-2-oxoethyl)-3,5-bis(4-nitrobenzylidene)piperidin-4-one]	–
–	–	CC(C)=CC[C@@H]1C(C)=CC[C@@H](c2ccccc2)[C@@H]1C(=O)c1c(O)cc(O)cc1O [4-hydroxypanduratin A]	21 µM
57.3 ± 1.3 µM	–	COc1cc(O)c(C(=O)[C@@H]2[C@H](CC=C(C)C)C(C)=CC[C@H]2c2ccccc2)c(O)c1 [Panduratin A, panduratin A, reference compound]	25 µM
